Data taken from ChEMBL document CHEMBL3232837, “Synthesis and evaluation of new Hsp90 inhibitors based on a 1,4,5-trisubstituted 1,2,3-triazole scaffold” (J Med Chem, 2014).

Assays:
[1] = molecular target: Heat shock protein HSP 90-alpha (Homo sapiens, UniProt P07900); test: Displacement of GM-FITC from full-length recombinant human Hsp90-alpha after 4 hrs by fluorescence polarization assay
[2] = test system: NCI-H460; test: Cytotoxicity against human NCI-H460 cells assessed as growth inhibition after 72 hrs by SRB assay; type: functional, cell-based; conditions: NCI-H460, 72 h
Procedure, shortened: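 NCI-H460 cells grown in RPMI-1640 with 10% heat-inactivated FBS, seeded at about 10% confluence and allowed 24 h recovery. Exposed to graded drug concentrations or solvent for 72 h. Surviving fraction measured by sulforhodamine B. IC50 is the concentration giving a 50% drop in cell number vs vehicle, from dose-response curve fitting; mean of n=4 with SD.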

[3] = molecular target: Heat shock protein HSP 90-beta (Homo sapiens) (UniProt P08238); test: Inhibition of HSP90 in human A431 cells overexpressing EGFR assessed as induction of HSP70 protein expression after 24 hrs by Western blot analysis; type: cell-based; conditions: A-431
Procedure, shortened: (§1)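 A431 cells treated 24 h after seeding for 24 h over a concentration range; 17-DMAG 0.2 µM as reference. Cells lysed in RIPA buffer with protease and phosphatase inhibitors, protein measured by Bradford. Equal protein run on SDS-PAGE and blotted to nitrocellulose, then probed for EGFR, Cdk4, Akt, Hsp70 and actin. ECL detection; densitometry normalized to β-actin. Run at least twice.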

[4] = molecular target: Heat shock protein HSP 90-beta (Homo sapiens) (UniProt P08238); test: Inhibition of HSP90 in human A431 cells overexpressing EGFR assessed as downregulation of EGFR protein expression after 24 hrs by Western blot analysis; type: cell-based; conditions: A-431; procedure, shortened: as §1
[5] = molecular target: Heat shock protein HSP 90-beta (Homo sapiens) (UniProt P08238); test: Inhibition of HSP90 in human A431 cells overexpressing EGFR assessed as downregulation of CDK4 protein expression after 24 hrs by Western blot analysis; type: cell-based; conditions: A-431; procedure, shortened: as §1
[6] = molecular target: Heat shock protein HSP 90-beta (Homo sapiens) (UniProt P08238); test: Inhibition of HSP90 in human A431 cells overexpressing EGFR assessed as downregulation of AKT protein expression after 24 hrs by Western blot analysis; type: cell-based; conditions: A-431; procedure, shortened: as §1

Chain of Heat shock protein HSP 90-beta (Homo sapiens) (P08238 whole entry): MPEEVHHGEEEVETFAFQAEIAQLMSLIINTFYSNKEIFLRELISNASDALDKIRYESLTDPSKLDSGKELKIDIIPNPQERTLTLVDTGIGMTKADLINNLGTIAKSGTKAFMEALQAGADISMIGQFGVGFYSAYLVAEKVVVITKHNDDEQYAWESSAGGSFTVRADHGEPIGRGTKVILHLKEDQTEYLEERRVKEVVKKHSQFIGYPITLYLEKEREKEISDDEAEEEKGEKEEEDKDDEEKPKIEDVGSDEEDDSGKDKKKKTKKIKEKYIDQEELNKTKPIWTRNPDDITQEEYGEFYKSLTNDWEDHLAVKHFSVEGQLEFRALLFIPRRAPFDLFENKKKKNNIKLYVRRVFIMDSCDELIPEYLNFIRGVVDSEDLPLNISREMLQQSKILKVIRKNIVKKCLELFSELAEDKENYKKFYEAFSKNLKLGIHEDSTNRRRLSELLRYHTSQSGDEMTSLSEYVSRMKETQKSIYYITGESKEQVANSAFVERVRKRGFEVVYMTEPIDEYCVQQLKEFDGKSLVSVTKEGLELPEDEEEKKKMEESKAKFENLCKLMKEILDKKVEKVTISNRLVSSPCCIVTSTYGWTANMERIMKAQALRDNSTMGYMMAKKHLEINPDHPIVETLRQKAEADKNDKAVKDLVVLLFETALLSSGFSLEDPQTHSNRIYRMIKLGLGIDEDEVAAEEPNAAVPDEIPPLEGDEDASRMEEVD

| SMILES | IC50 [1] [nM] | IC50 [2] [nM] | inhibition [3] | inhibition [4] | inhibition [5] | inhibition [6] |
| --- | --- | --- | --- | --- | --- | --- |
| CC(C)c1cc(-n2nnc(C(=O)N3CCOCC3)c2-c2ccc(CN3CCOCC3)cc2)c(O)cc1O | 270 | > 1000 |  |  |  |  |
| CCNC(=O)c1nnn(-c2cc(C(C)C)c(O)cc2O)c1-c1ccc(CNC2CCCCC2)cc1 | 6.8 | 15 |  |  |  |  |
| CCCCCCCNC(=O)c1nnn(-c2cc(C(C)C)c(O)cc2O)c1-c1ccc(CN2CCOCC2)cc1 | 33 | 45 |  |  |  |  |
| CCNC(=O)c1nnn(-c2cc(C(C)C)c(O)cc2O)c1-c1ccc(CN(CC)CCO)cc1 | < 5 | 56 |  |  |  |  |
| CCNC(=O)c1nnn(-c2cc(C(C)C)c(O)cc2O)c1-c1ccc(CNCCCN(CC)CC)cc1 | 12 | 412 |  |  |  |  |
| CCNC(=O)c1nnn(-c2cc(C(C)C)c(O)cc2O)c1-c1ccc(CNCCN(CC)CC)cc1 | 15 | 200 |  |  |  |  |
| CCNC(=O)c1nnn(-c2cc(C(C)C)c(O)cc2O)c1-c1ccc(CN(CC)CC)cc1 | 25 | 11 | Dose-dependent effect | Dose-dependent effect | Dose-dependent effect | Dose-dependent effect |
| CCNC(=O)c1nnn(-c2cc(C(C)C)c(O)cc2O)c1-c1ccc(CN2CCC[C@H](O)C2)cc1 | 23 | 70 |  |  |  |  |
| CCNC(=O)c1nnn(-c2cc(C(C)C)c(O)cc2O)c1-c1ccc(CNCC2CCCCC2)cc1 | < 5 | 2.1 | Dose-dependent effect | Dose-dependent effect | Dose-dependent effect | Dose-dependent effect |
| CCNC(=O)c1nnn(-c2cc(C(C)C)c(O)cc2O)c1-c1ccc(CN2CCNCC2)cc1 | < 5 | 250 |  |  |  |  |
| CCNC(=O)c1nnn(-c2cc(C(C)C)c(O)cc2O)c1-c1ccc(Cn2ccnc2)cc1 | 23 | 28 |  |  |  |  |
| CC(C)c1cc(-n2nnc(C(=O)NC3CCCC3)c2-c2ccc(CN3CCOCC3)cc2)c(O)cc1O | 27 | 14 | Dose-dependent effect | Dose-dependent effect | Dose-dependent effect | Dose-dependent effect |
| CC(C)c1cc(-n2nncc2-c2ccc(CN3CCCC(O)C3)cc2)c(O)cc1O (stereo unspecified) | 37 | 45 |  |  |  |  |
| CC(C)c1cc(-n2cc(-c3ccc(CN4CCN(c5ccccc5)CC4)cc3)nn2)c(O)cc1O | 320 | > 1000 |  |  |  |  |
| CC(C)c1cc(-n2nncc2-c2ccc(CN3CCOCC3)cc2)c(O)cc1O | 35 | 150 |  |  |  |  |
| CCNC(=O)c1nnn(-c2cc(C(C)C)c(O)cc2O)c1-c1ccc(CNCCN2CCOCC2)cc1 | 14.8 | 140 | Dose-dependent effect | Dose-dependent effect | Dose-dependent effect | Dose-dependent effect |

| SMILES | IC50 [1] [nM] | IC50 [2] [nM] | inhibition [3] | inhibition [4] | inhibition [5] | inhibition [6] |
| --- | --- | --- | --- | --- | --- | --- |
| CCNC(=O)c1nnn(-c2cc(C(C)C)c(O)cc2O)c1-c1ccc(CN2CCCCC2)cc1 | 21 | 6 | Dose-dependent effect | Dose-dependent effect | Dose-dependent effect | Dose-dependent effect |
| CC(C)c1cc(-n2nncc2-c2ccc(CN3CCN(c4ccccc4)CC3)cc2)c(O)cc1O | 36 | 520 |  |  |  |  |
| CCNC(=O)c1nnn(-c2cc(C(C)C)c(O)cc2O)c1-c1ccc(CN2CCCCC2CCO)cc1 (stereo unspecified) | 10 | 110 |  |  |  |  |
| CC(C)c1cc(-n2nnc(C(=O)N[C@H](C(=O)O)C(C)C)c2-c2ccc(CN3CCOCC3)cc2)c(O)cc1O | 181 | > 1000 |  |  |  |  |
| CC(C)c1cc(-n2nnc(C(=O)NC3CCCCC3)c2-c2ccc(CN3CCOCC3)cc2)c(O)cc1O | 95 | 46 |  |  |  |  |
| CCNC(=O)c1nnn(-c2cc(C(C)C)c(O)cc2O)c1-c1ccc(CN2CC[C@H](N(C)C)C2)cc1 | 13 | 85 |  |  |  |  |
| CCNC(=O)c1nnn(-c2cc(C(C)C)c(O)cc2O)c1-c1ccc(CN2CCCC2)cc1 | < 5 | 3 |  |  |  |  |
| CC(C)c1cc(-n2cc(-c3ccc(CN4CCN(Cc5ccccc5)CC4)cc3)nn2)c(O)cc1O | 295 | > 1000 |  |  |  |  |
| CCNC(=O)c1nnn(-c2cc(C(C)C)c(O)cc2O)c1-c1ccc(CN2CCC(N(C)C)CC2)cc1 | < 5 | 120 |  |  |  |  |
| CCNC(=O)c1nnn(-c2cc(C(C)C)c(O)cc2O)c1-c1ccc(CNC2CCN(C)CC2)cc1 | 32 | > 1000 |  |  |  |  |
| CC(C)c1cc(-n2nnc(C(=O)NCCCl)c2-c2ccc(CN3CCOCC3)cc2)c(O)cc1O | 17 | 4.3 |  |  |  |  |
| CC(C)c1cc(-n2nncc2-c2ccc(CN3CCN(Cc4ccccc4)CC3)cc2)c(O)cc1O | 27 | 180 |  |  |  |  |
| CCNC(=O)c1nnn(-c2cc(C(C)C)c(OC(C)=O)cc2OC(C)=O)c1-c1ccc(CN2CCOCC2)cc1 | > 1000 | 6.5 | Dose-dependent effect | Dose-dependent effect | Dose-dependent effect | Dose-dependent effect |
| CCNC(=O)c1nnn(-c2cc(C(C)C)c(O)cc2O)c1-c1ccc(CN2CCC[C@@H](O)C2)cc1 | 30 | 52 |  |  |  |  |
| CCNC(=O)c1nnn(-c2cc(C(C)C)c(O)cc2O)c1-c1ccc(CN2CCN(C)CC2)cc1 | < 5 | 47 |  |  |  |  |
